From ChEMBL document CHEMBL4145571, “Ajmaline, Oxindole, and Cytotoxic Macroline-Akuammiline Bisindole Alkaloids from Alstonia penangiana” (J Nat Prod, 2018) come the findings set out here.

For orientation: IC50 means the concentration that gives 50% inhibition.

The subject of one assay is PC-3. The assay is described as follows: Growth inhibition of human PC3 cells after 72 hrs by MTT assay. Format: functional, cell-based. As to conditions: PC-3, 72 h. The procedure, abridged:
(§1)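 Values are mean ± SD from three independent experiments. For the KB/VJ300 line with vincristine, 0.1 μM vincristine was added alongside the test compound. The remaining method details come from earlier published procedures.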
On the technique in general: Tetrazolium assays rely on reduction of a dye to a coloured formazan, in cell work by metabolically active cells.

In another assay the test system is MCF7. The experiment in a line: Growth inhibition of human MCF7 cells after 72 hrs by MTT assay. It is filed as functional, cell-based. The note with it: MCF7, 72 h. The procedure, abridged: as §1
Assay [1] concerns KB/VJ300. The assay is described as follows: Growth inhibition of human KB/VJ300 cells after 72 hrs in presence of 0.1 uM of vincristine by MTT assay. As to conditions: KB/VJ300, 72 h. It is filed as functional. The procedure, abridged: as §1
A further assay deals with HCT-116. The assay is described as follows: Growth inhibition of human HCT116 cells after 72 hrs by MTT assay. The note with it: HCT-116, 72 h. It is filed as functional, cell-based. The method, boiled down: as §1
The test system of the next assay is MDA-MB-231. The assay is described as follows: Growth inhibition of human MDA-MB-231 cells after 72 hrs by MTT assay. It is filed as functional, cell-based. The note with it: MDA-MB-231, 72 h. The method, boiled down: as §1
Assay [2] in a line: Growth inhibition of human KB/S cells after 72 hrs by MTT assay. It is filed as functional. The method, boiled down: as §1
The subject of another assay is HT-29. The assay is described as follows: Growth inhibition of human HT-29 cells after 72 hrs by MTT assay. As to conditions: HT-29, 72 h. It is filed as functional, cell-based. The procedure, abridged: as §1
A further assay relates to LNCaP. The assay is described as follows: Growth inhibition of human LNCAP cells after 72 hrs by MTT assay. Format: functional, cell-based. The procedure, abridged: as §1
Assay [3] deals with KB/VJ300. The experiment in a line: Growth inhibition of human KB/VJ300 cells after 72 hrs by MTT assay. Format: functional. The note with it: KB/VJ300, 72 h. The method, boiled down: as §1
A further assay deals with A549. The experiment in a line: Growth inhibition of human A549 cells after 72 hrs by MTT assay. It is filed as functional, cell-based. The note with it: A549, 72 h. The procedure, abridged:
as §1

With `C/C=C1/CN2CC[C@@]34c5cc([C@@H](C)[C@H]6[C@@H]7C[C@H]8c9c(c%10ccccc%10n9C)C[C@@H]([C@@H]7CO[C@@H]6O)N8C)c(OC)cc5N(C)[C@H]3[C@@H]2C[C@H]1C4C(=O)OC` (stereo partly drawn), the IC50 in the assay on PC-3 was greater than 10 µM; with MCF7, 3.8 µM; in the assay on KB/VJ300 [1] it was greater than 10 µM; in the assay on HCT-116, 6.6 µM; in the assay with MDA-MB-231, 5.2 µM; in assay [2], 2 µM. For the same compound, the IC50 was 0.7 µM with HT-29, 6.9 µM in the assay on LNCaP, greater than 10 µM in the assay on KB/VJ300 [3] and 8.3 µM in the assay with A549.

As for `COc1ccc(CCN(C)CCCC(C#N)(c2ccc(OC)c(OC)c2)C(C)C)cc1OC` (stereo not drawn) [VERAPAMIL], the IC50 with KB/VJ300 [1] was 0.1 µM.

In the case of `CC[C@]1(O)C[C@H]2CN(CCc3c([nH]c4ccccc34)[C@@](C(=O)OC)(c3cc4c(cc3OC)N(C=O)[C@H]3[C@@](O)(C(=O)OC)[C@H](OC(C)=O)[C@]5(CC)C=CCN6CC[C@]43[C@@H]65)C2)C1` [VINCRISTINE], the IC50 amounted to 0.0003 µM in [2] and 3.9 µM with KB/VJ300 [3].
